We go through 33 compounds from ChEMBL document CHEMBL1933008, “Novel 2-(2-(4-aryloxybenzylidene) hydrazinyl)benzothiazole derivatives as anti-tubercular agents” (2012).

Values after ≈ are worked out from the molar mass of the structure shown.

One test concerns Mycobacterium tuberculosis. Briefly: Antitubercular activity against Mycobacterium tuberculosis. Format: functional.
Details: not given
The method in brief: (§1)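 M. tuberculosis H37Rv suspension seeded at 10^5 cells per well in Middlebrook 7H9 broth. Compounds serially diluted directly on the plate; control got equivalent DMSO. Incubated 37 °C for 7 days, then 0.02% fresh resazurin added and incubated a further 48 h. MIC read visually as the lowest concentration giving complete inhibition (no blue-to-pink change).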
The MIC is the lowest concentration found to suppress growth. As for `Oc1cc(Cl)ccc1Oc1ccc(Cl)cc1Cl` [TRICLOSAN], 5 µg/mL (≈ 17.3 µM) was the least that counted as inhibitory (MIC).

The subject of the next test is Mycobacterium tuberculosis. Briefly: Antitubercular activity against Mycobacterium tuberculosis H37Rv after 7 days by Resazurin microtiter assay. The test is classed as functional. The note with it: 168 h. The method in brief: as §1
Consider `Cc1cc(Oc2ccc(/C=N\Nc3nc4ccc([N+](=O)[O-])cc4s3)cc2)ccc1Cl`, for which 21.5 µg/mL (≈ 49 µM) was the least that counted as inhibitory (MIC).
On the same count and under the same terms, the value for `O=[N+]([O-])c1ccc2nc(N/N=C\c3ccc(Oc4ccccc4Cl)cc3)sc2c1` was 29.5 µg/mL (≈ 69.4 µM).
Same read-out and setting: the value for `O=Cc1ccc(Oc2ccccc2)cc1` was 133 µg/mL (≈ 670 µM); that for `COc1ccc2nc(N/N=C\c3ccc(Oc4ccccc4Cl)cc3)sc2c1` was 19.5 µg/mL (≈ 47.6 µM); that for `O=[N+]([O-])c1ccc2nc(N/N=C\c3ccc(Oc4ccccc4)cc3)sc2c1` was 29 µg/mL (≈ 74.3 µM).
On the same count and under the same terms, the figure for `Cc1ccc2nc(NN)sc2c1` is 222 µg/mL (≈ 1240 µM); for `C(=N/Nc1nc2ccccc2s1)/c1ccc(Oc2ccccc2)cc1` it is 12.7 µg/mL (≈ 36.7 µM); for `Clc1ccc(Oc2ccc(/C=N/Nc3nc4ccc(Cl)cc4s3)cc2)c(Cl)c1` it is 1.5 µg/mL (≈ 3.34 µM).
For `Clc1ccc(Oc2ccc(/C=N\Nc3nc4ccc(Cl)cc4s3)cc2)cc1`, the MIC was 2.25 µg/mL (≈ 5.43 µM).
With `Clc1ccc(Oc2ccc(/C=N\Nc3nc4ccccc4s3)cc2)c(Cl)c1`, the MIC is 2.63 µg/mL (≈ 6.35 µM).
The same measure, in the same setting: the value for `Cc1ccc2nc(N/N=C\c3ccc(Oc4ccccc4)cc3)sc2c1` was 9.13 µg/mL (≈ 25.4 µM); that for `O=[N+]([O-])c1ccc2nc(N/N=C\c3ccc(Oc4ccc(Cl)cc4Cl)cc3)sc2c1` was 23.5 µg/mL (≈ 51.2 µM); that for `NNc1nc2ccccc2s1` was 288 µg/mL (≈ 1740 µM).
As to `NNc1nc2ccc(Cl)cc2s1`, the MIC turned out to be 233 µg/mL (≈ 1170 µM). This MIC and that of the compound before are within 1.5-fold of each other.
On the same count and under the same terms, the value for `Cc1ccc2nc(N/N=C\c3ccc(Oc4ccc(Cl)cc4Cl)cc3)sc2c1` was 12.6 µg/mL (≈ 29.3 µM).
On the same count and under the same terms, the value for `Cc1ccc2nc(N/N=C\c3ccc(Oc4ccc(Cl)cc4)cc3)sc2c1` was 15 µg/mL (≈ 38.1 µM); that for `Clc1ccc(Oc2ccc(/C=N\Nc3nc4ccccc4s3)cc2)cc1` was 2.94 µg/mL (≈ 7.74 µM).
The same measure, in the same setting: the value for `Clc1ccccc1Oc1ccc(/C=N\Nc2nc3ccccc3s2)cc1` was 6 µg/mL (≈ 15.8 µM).
Consider `Cc1ccc2nc(N/N=C\c3ccc(Oc4ccccc4Cl)cc3)sc2c1`, for which the MIC was determined as 4.75 µg/mL (≈ 12.1 µM).
Same read-out and setting: the value for `Cc1cc(Oc2ccc(/C=N\Nc3nc4ccc(Cl)cc4s3)cc2)ccc1Cl` was 4.5 µg/mL (≈ 10.5 µM); that for `Clc1ccc2nc(N/N=C\c3ccc(Oc4ccccc4Cl)cc3)sc2c1` was 2 µg/mL (≈ 4.83 µM).
Take `O=Cc1ccc(Oc2ccc(Cl)cc2)cc1`: it took 117 µg/mL (≈ 504 µM) to inhibit growth (MIC).
On the same count and under the same terms, the value for `NNC(=O)c1ccncc1` [ISONIAZID] was 0.4 µg/mL (≈ 2.92 µM); that for `COc1ccc2nc(N/N=C\c3ccc(Oc4ccccc4)cc3)sc2c1` was 16.5 µg/mL (≈ 43.9 µM); that for `Cc1ccc2nc(N/N=C\c3ccc(Oc4ccc(Cl)c(C)c4)cc3)sc2c1` was 15 µg/mL (≈ 36.8 µM).
Consider `O=[N+]([O-])c1ccc2nc(N/N=C\c3ccc(Oc4ccc(Cl)cc4)cc3)sc2c1`, for which 26.5 µg/mL (≈ 62.4 µM) was the least that counted as inhibitory (MIC).
Compound `Clc1ccc2nc(N/N=C\c3ccc(Oc4ccccc4)cc3)sc2c1` returned an MIC of 5.5 µg/mL (≈ 14.5 µM).
The same measure, in the same setting: the figure for `COc1ccc2nc(N/N=C\c3ccc(Oc4ccc(Cl)cc4Cl)cc3)sc2c1` is 27.5 µg/mL (≈ 61.9 µM); for `COc1ccc2nc(N/N=C\c3ccc(Oc4ccc(Cl)cc4)cc3)sc2c1` it is 8 µg/mL (≈ 19.5 µM); for `O=Cc1ccc(Oc2ccccc2Cl)cc1` it is 123 µg/mL (≈ 531 µM).
In turn, `COc1ccc2nc(N/N=C\c3ccc(Oc4ccc(Cl)c(C)c4)cc3)sc2c1` had an MIC of 27 µg/mL (≈ 63.7 µM).
Still for that read-out and setting: the figure for `Cc1cc(Oc2ccc(/C=N\Nc3nc4ccccc4s3)cc2)ccc1Cl` is 6.63 µg/mL (≈ 16.8 µM).
